# EWS-Fli inh = inhibitors of EWS/Fli oncoprotein transcriptional activity. A673 NR0B1-luciferase reporter, viability-normalised. inhibition, % at 12.6 µM. hit rate 0.67% among 350,000;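 active = mean inhibition of at least 50% after viability correction, with every replicate also passing that limit; inconclusive = mean reaches 50% but only one of two replicates passes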;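 also: firefly luciferase signal divided by Alamar Blue viability fluorescence both relative to DMSO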
# PAX8 reporter = lowers PAX8-driven luciferase in RMG-I cells; RMG-I TPO-luciferase reporter, SteadyGlo, 24 h; hit rate 1.2% among 360,000; inhibition, % at 12.6 µM;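 active = mean replicate inhibition at least 60% with every replicate also reaching 60%; inconclusive = only one of the two criteria is met; inactive = mean below 60% and not all replicates reaching 60%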;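 also: luciferase light reporting Pax8 driven TPO promoter activity; plate controls were median of neutral control wells for no effect and mitoxantrone controls for full effect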
# PGC1a acetyl inh = PGC1a acetylation modulation, inhibitor mode; U2OS PGC1a acetylation, AlphaScreen anti-acetyl-lysine; with virally co-expressed GCN5 acetyltransferase; inhibition, % at 15.6 µM; hit rate 0.17% among 350,000; AID 651687;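 active = every replicate shows inhibition of at least 40%; inconclusive = mean inhibition at least 40% but some replicate below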;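 also: 0% = neutral control wells and 100% = positive control wells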
# Env fusion inh = inhibitors of HIV Env-mediated cell fusion | AID 651610 | HeLa-JRFL Env/CEM21 cell fusion, luciferase | hit rate 1.1% among 360,000 | inhibition, % at 12.3 µM;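 active = mean replicate inhibition score of at least 50 and every replicate individually at or above 50; inconclusive = only one of the two criteria met; inactive = mean below 50 and not all replicates reaching 50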;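 also: 0% = plate neutral controls and 100% = maraviroc near 300 nM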
# FGF22 binding = FGF22 (human) thermal shift binding; Q9HCT0; recombinant FGF22 thermal shift, SYPRO orange fluorescence; percent of sucrose octasulfate shift, DMSO zero; activity (Tm shift, normalised), % at 9.99 µM; hit rate 1.5% among 340,000;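 active = mean Tm shift, scaled 0 neutral to 100 positive control, at about 1.3% or above, every replicate too, limit read from the data; inconclusive = no clear call, values can overlap the other calls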
# Target sequence (Q9HCT0 whole entry, looked up): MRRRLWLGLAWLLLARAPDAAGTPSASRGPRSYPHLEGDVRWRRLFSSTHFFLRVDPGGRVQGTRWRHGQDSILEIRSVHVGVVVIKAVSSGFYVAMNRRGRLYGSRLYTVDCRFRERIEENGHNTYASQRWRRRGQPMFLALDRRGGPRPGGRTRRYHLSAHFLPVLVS
# FN deposition inh = fibronectin deposition inhibition; AH1F fibroblasts, Alexa488-fibronectin deposition fluorescence, overnight; inhibition, % at 12.6 µM; hit rate 0.086% among 350,000; AID 743247;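 active = mean inhibition across replicates of 30% or more, regardless of how many single replicates reach that level; inconclusive = mean under 30% yet at least half of replicates reach 30%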;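 also: positive control wells lacked labelled fibronectin entirely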
#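 Schedule: 1 h cell adhesion before compound, then overnight fibronectin incubation; test system: AH1F fibroblast monolayer depositing Alexa488-labelled fibronectin into matrix; quantity: 10000 AH1F cells per well; probe or stimulus: fluorescent fibronectin at 24 nM final; signal: fluorescence, ex 485 nm, em 525 nm; evaluation: percent inhibition as loss of matrix-bound fibronectin fluorescence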
# The depositor's hits bear a star; ? = inconclusive; nt = not tested or not shown; [ ] = dose if it differs, or a comment. In the library only some 3.1% were active in any assay of this set; here they are far more common.
SMILES,EWS-Fli inh,PAX8 reporter,PGC1a acetyl inh,Env fusion inh,FGF22 binding,FN deposition inh
C[C@@H]1CCCCO[C@H](CN(C)Cc2ccccc2)[C@@H](C)CN([C@@H](C)CO)C(=O)c2cc(NS(=O)(=O)c3ccccc3)ccc2O1,-3,-5,12,-35[16.7 µM],0,nt
COc1ccccc1NC(=O)N1CCCCN2[C@H](C1)[C@@H](c1ccc(-c3cccc(C#N)c3)cc1)[C@@H]2CO,9,83*,-15,nt,-1,6
C[C@H](CO)N1C[C@H](C)[C@H](CN(C)C(=O)c2ccccc2)OCCCC[C@H](C)Oc2ccc(NS(=O)(=O)c3cccs3)cc2C1=O,0,2,nt,-161[16.7 µM],0,-2
Cc1ccccc1NNC(=O)C(=O)NNc1ccccc1C,18,14,nt,-19,0,5
CCCOc1ccc(Br)cc1CSC(=N)N,29,32,nt,62*,0,-6
C[C@H]1CN([C@@H](C)CO)C(=O)Cc2cc(NC(=O)C3CCCCC3)ccc2O[C@H]1CN(C)S(=O)(=O)c1ccc(Cl)cc1,4,nt,-8,74*[16.7 µM],0,nt
COc1ccc(S(=O)(=O)N(C)C[C@H]2Oc3ccc(NC(=O)Nc4ccc(C(F)(F)F)cc4)cc3C(=O)N([C@H](C)CO)C[C@@H]2C)cc1,1,94*,7,1[16.7 µM],0,2
C[C@@H]1CN([C@H](C)CO)C(=O)c2cc(-c3ccncc3)cnc2O[C@H]1CN(C)C(=O)c1ccncc1,-10,nt,-4,-13[16.7 µM],0,nt
Oc1ccc(/C=C/c2ccc3ccccc3n2)cc1,79*,58,nt,-51,0,-4
CCCCn1c(SCc2nc(N)nc(Nc3ccccc3C)n2)nc2ccccc2c1=O,nt,nt,-6,nt,nt,nt
C=CCc1cccc2cc(C(=O)Nc3ccccc3C(=O)O)c(=O)oc12,-14,22,-21,1,43*,-5
COc1ccc(S(=O)(=O)N2CC[C@H]3[C@H](CO)Nc4ccc(C#Cc5cccnc5)cc4[C@H]32)cc1,2,nt,-12,nt,0,-1
O=C(c1ccc(Cl)s1)N1CCN(c2nc3ccccc3s2)CC1,-5,-2,4,77*,0,-1
COC(=O)C12OCC34C(CC5C(C)=C(O)C(=O)CC5(C)C3C(O)C1O)OC(=O)C(OC(=O)C=C(C)C)C24 (stereo unspecified),44,99*,?,64*,0,10
COCC(=O)Nc1ccc2c(c1)C(=O)N(C)C[C@H](OC)[C@H](C)CN(C(C)=O)[C@H](C)CO2,-11,nt,2,-2[16.7 µM],0,3
COc1cc(OC)c(C(=O)C=Cc2ccc(OC)c(OC)c2)c(OC)c1,-7,41,19,-23,0,-8
Cc1ccc(C#CC[N+]2(CC#Cc3ccc(C)cc3)CCCCC2)cc1,33,69*,nt,30,0,0
Cc1ccc(-n2nc3ccc(NC(=O)/C=C/c4ccco4)cc3n2)cc1,-12,68*,nt,nt,0,-7
Cc1ccc(NCC(=O)c2ccc([N+](=O)[O-])cc2)cc1,nt,nt,0,nt,nt,nt
CO[C@@H]1CN(C)C(=O)c2ccc(NS(C)(=O)=O)cc2OC[C@@H](C)N(C(=O)C2CCCCC2)C[C@H]1C,-2,-11,-10,66*[16.7 µM],nt,-16
C[C@@H]1CCCCO[C@@H](CN(C)C(=O)Nc2ccccc2)[C@H](C)CN([C@H](C)CO)C(=O)c2cc(NS(=O)(=O)c3ccc(Cl)cc3)ccc2O1,14,57,-20,-16[16.7 µM],3.6*,-1
C[C@@H](NC(=O)C[C@H]1C[C@@H]2c3cc(NC(=O)CN(C)C)ccc3O[C@@H]2[C@@H](CO)O1)c1ccccc1,-7,4,5,-7[16.7 µM],0,-10
C=C(C)CN(CC)C(=O)CC1C(=O)NCCN1Cc1c(F)cccc1Cl (stereo unspecified),-1,1,nt,15,43*,1
COc1ccccc1CNc1nc(NCc2ccccc2OC)c2sccc2n1,3,3,8,6,0,12
C/C=C/c1ccc([C@@H]2[C@@H](CN(CC)C(=O)CN(C)C)N(C(C)=O)[C@H]2CO)cc1,-5,-17,2,nt,0,-2
SMILES,EWS-Fli inh,PAX8 reporter,PGC1a acetyl inh,Env fusion inh,FGF22 binding,FN deposition inh
COC(=O)[C@]1(C)N[C@H](CN(C)S(=O)(=O)c2ccc(F)cc2)[C@@H]2C(=O)N(Cc3ccccc3)C(=O)[C@@H]21,-2,13,nt,3,0,5
CCC(=O)N1C[C@H](C)[C@@H](OC)CN(C)C(=O)c2ccc(NC(=O)Nc3cccc(F)c3)cc2OC[C@@H]1C,8,nt,-8,nt,0,-1
CCCOC(=O)C1C2C=CC(C3CC23)C1C(=O)OCC(=O)c1ccccc1 (stereo unspecified),nt,nt,nt,62*,nt,nt
CN1C(=O)c2cc(NC(=O)C3CCOCC3)ccc2OC[C@H]2O[C@H](CC(=O)NC3CCCC3)CC[C@H]21,2,-8,-1,-10[16.7 µM],0,0
COc1ccc(N(CC(=O)NCCSC2CCCCC2)S(=O)(=O)c2ccccc2)c(OC)c1,7,16,nt,64*,0,-8
NC(=S)N=Nc1c(O)n(Cc2ccccc2)c2ccccc12,38,35,1,-94,0,-1
C[C@H](CO)N1C[C@H](C)[C@@H](CN(C)C)Oc2ncc(C#CCN(C)C)cc2C1=O,-1,nt,-5,-8[16.7 µM],0,-6
Cc1cc(C)n(/N=C/c2ccccc2O)c(=O)c1,-7,4,2,-7,0,-9
Cc1ccc(Cl)cc1Nc1nc(-c2sc(NC(=O)c3ccco3)nc2C)cs1,49,86*,-21,33,0,-1
FC(F)(F)c1cccc(CC2CN(Cc3ccccc3)Cc3ccccc3N2c2cc(Cl)cc(Cl)c2)c1 (stereo unspecified),76*,42,9,-55,43,-17
Oc1ccc(C[C@H]2CNC(=S)N2C[C@H]2CCCN2C[C@H](Cc2ccccc2)N2C[C@H](Cc3ccccc3)N(CC3CCCCC3)C2=S)cc1,14,39,nt,82*,0,1
COc1ccc(-c2cccc(NC(=O)c3ccco3)c2)nn1,-8,-12,-4,nt,0,0
CN=c1scc(C)n1/N=C/c1ccc(O)c(O)c1O,nt,nt,17,-1,nt,8
Nc1nnc2cc(Cl)ccc2n1,-14,4,-15,-35,44*,7
CC(=O)C(C(c1ccccc1)c1c[nH]c2ccccc12)[N+](=O)[O-] (stereo unspecified),51*,22,32,-21,0,14
N#Cc1cccc(-c2ccc([C@H]3[C@@H](CO)N[C@@H]3CNC(=O)C3CCCC3)cc2)c1,nt,nt,nt,nt,nt,-15
O=C(NC1CCC1)[C@H]1[C@H](CO)[C@H]2Cn3c(cccc3=O)[C@H]2N1CCc1ccccc1,4,-20,nt,2[16.7 µM],0,nt
CC1CN(c2ncc(/C=N/NC(=O)c3ccccc3O)s2)CC(C)O1 (stereo unspecified),4,-15,21,20,0,5
